# From ChEMBL document CHEMBL1126929, “Syntheses of 2,5- and 2,6-difluoronorepinephrine, 2,5-difluoroepinephrine, and 2,6-difluorophenylephrine: effect of disubstitution with fluorine on adrenergic activity” (J Med Chem, 1993)
# Assays:
# [1] = biological target: Beta-1 adrenergic receptor (Rattus norvegicus, UniProt P18090); test: Displacement of [3H]dihydroalprenolol from adrenergic beta 1 receptor of rat cerebral cortical membranes; type: cell membranes, Membrane
# [2] = biological target: T1, Adrenergic receptor alpha-1 (Rattus norvegicus, UniProt P15823+P23944+P43140); test: Displacement of [3H]WB-4101 from adrenergic alpha 1 receptor of rat cerebral cortical membranes; type: cell membranes, Membrane
# T1 sequence (P15823 whole entry): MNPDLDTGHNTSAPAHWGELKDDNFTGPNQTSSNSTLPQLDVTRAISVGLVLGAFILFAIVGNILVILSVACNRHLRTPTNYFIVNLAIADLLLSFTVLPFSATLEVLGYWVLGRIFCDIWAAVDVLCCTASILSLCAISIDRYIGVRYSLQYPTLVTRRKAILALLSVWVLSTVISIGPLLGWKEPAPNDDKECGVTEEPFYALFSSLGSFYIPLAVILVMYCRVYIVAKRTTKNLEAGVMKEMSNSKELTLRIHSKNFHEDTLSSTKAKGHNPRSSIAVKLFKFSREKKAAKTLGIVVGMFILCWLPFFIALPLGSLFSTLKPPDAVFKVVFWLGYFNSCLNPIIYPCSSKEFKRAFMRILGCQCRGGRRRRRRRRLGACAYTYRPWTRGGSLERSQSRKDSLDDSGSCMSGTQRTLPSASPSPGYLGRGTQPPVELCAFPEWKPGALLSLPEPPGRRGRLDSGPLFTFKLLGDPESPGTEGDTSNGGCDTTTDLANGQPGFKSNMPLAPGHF
# T1 sequence (P23944 whole entry): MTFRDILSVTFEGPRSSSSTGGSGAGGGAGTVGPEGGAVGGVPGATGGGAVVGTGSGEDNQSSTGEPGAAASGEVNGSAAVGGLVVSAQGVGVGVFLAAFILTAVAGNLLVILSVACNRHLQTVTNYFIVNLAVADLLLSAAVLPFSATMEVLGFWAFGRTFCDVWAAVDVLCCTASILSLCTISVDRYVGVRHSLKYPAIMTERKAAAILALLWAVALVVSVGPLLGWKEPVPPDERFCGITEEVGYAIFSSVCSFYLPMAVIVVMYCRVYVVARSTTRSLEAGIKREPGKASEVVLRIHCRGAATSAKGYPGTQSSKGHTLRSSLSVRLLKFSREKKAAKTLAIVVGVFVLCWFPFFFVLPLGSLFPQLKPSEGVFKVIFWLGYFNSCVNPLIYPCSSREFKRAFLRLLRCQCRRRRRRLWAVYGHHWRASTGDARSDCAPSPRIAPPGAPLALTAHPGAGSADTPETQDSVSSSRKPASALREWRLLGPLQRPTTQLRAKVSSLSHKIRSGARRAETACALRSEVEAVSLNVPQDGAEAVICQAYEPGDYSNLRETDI
# T1 sequence (P43140 whole entry): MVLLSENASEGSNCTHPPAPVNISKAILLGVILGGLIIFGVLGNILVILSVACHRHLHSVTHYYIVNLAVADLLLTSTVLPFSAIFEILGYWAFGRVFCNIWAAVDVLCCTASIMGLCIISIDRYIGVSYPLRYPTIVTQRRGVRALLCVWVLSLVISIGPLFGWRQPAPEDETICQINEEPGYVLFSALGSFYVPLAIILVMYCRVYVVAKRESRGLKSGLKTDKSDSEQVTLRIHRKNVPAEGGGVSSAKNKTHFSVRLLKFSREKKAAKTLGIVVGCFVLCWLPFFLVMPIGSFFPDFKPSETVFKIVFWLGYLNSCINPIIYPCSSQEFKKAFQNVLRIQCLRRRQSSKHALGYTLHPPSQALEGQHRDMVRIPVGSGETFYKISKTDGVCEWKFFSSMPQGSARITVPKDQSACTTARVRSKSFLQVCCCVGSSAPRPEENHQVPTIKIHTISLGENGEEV
# [3] = species on record: Cavia porcellus; test: Effective concentration for stimulation of [3H]phosphoinositide formation in guinea pig synaptoneurosomes expressing alpha-1 receptor; type: functional
# Procedure, shortened: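 α1 agonism was read as stimulation of [³H]phosphoinositol formation in guinea pig synaptoneurosomes. EC50 is given as a mean. Efficacy is expressed relative to the parent amine set at 100.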
# [4] = biological target: T2, Adrenergic receptor alpha-2 (Rattus norvegicus, UniProt P22086+P19328+P22909); test: Displacement of [3H]clonidine from adrenergic alpha 2 receptor of rat cerebral cortical membranes; type: cell membranes, Membrane
# T2 sequence (P22086 whole entry): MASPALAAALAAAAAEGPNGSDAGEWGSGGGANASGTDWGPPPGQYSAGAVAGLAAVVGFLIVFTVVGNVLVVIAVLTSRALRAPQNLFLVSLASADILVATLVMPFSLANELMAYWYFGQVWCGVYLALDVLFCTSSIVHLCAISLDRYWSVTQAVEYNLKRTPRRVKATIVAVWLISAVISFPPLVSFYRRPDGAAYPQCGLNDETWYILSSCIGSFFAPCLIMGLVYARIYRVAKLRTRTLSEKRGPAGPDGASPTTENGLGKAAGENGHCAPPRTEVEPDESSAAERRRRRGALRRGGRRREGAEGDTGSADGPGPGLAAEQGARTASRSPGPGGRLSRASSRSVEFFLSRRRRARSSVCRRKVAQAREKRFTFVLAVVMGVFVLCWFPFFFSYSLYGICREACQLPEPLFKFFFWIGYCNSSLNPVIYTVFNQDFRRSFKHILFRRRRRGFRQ
# T2 sequence (P19328 whole entry): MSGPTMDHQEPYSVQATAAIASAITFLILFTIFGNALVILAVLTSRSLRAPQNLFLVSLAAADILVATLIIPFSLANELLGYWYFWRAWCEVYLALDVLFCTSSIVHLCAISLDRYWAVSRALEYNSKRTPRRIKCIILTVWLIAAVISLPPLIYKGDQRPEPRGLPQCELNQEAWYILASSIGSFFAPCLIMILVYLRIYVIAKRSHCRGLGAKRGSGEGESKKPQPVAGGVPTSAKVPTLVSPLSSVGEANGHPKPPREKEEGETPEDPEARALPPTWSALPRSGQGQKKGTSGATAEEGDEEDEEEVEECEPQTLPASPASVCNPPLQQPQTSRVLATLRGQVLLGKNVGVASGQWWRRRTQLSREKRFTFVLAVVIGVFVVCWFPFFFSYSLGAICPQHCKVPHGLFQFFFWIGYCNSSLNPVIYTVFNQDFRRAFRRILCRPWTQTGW
# T2 sequence (P22909 whole entry): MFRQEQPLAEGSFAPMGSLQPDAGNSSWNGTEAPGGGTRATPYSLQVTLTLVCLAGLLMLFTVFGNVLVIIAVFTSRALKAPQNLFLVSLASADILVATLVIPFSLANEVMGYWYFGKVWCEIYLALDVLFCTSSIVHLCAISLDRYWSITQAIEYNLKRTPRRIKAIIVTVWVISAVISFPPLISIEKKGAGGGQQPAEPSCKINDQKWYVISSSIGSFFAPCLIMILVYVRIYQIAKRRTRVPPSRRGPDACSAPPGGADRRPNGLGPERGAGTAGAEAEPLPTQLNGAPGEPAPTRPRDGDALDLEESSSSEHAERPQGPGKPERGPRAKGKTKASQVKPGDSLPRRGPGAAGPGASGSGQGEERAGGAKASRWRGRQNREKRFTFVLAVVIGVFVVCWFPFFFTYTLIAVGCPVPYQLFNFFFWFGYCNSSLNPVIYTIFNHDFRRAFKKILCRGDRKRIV
# [5] = biological target: Beta-2 adrenergic receptor (Rattus norvegicus, UniProt P10608); test: Binding affinity against adrenergic beta 2 receptor versus 1 nM [3H]dihydroalprenolol in rat […] cerebellar membranes; type: cell membranes, Cerebellum, Membrane
# Sequence of Beta-2 adrenergic receptor (P10608 whole entry): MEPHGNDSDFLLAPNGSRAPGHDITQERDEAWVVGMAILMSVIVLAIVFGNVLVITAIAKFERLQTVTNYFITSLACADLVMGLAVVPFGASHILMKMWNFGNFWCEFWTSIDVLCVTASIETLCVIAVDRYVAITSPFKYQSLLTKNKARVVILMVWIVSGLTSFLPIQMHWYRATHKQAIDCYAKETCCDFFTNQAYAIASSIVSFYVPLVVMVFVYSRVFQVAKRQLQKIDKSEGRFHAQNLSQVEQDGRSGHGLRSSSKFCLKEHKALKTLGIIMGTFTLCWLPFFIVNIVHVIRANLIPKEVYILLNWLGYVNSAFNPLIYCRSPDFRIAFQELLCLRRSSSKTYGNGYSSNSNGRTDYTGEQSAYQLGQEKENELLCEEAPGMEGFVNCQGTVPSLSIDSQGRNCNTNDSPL
# [6] = biological target: Adrenergic receptor beta (Rattus norvegicus, UniProt P18090+P10608+P26255); test: Stimulation of cyclic AMP accumulation in C6 glioma cells expressing adrenergic beta receptor; type: functional, cell-based
# Procedure, shortened: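 β agonism was read as stimulation of cyclic AMP accumulation in rat C6 glioma cells. EC50 is given as a mean. Efficacy is expressed relative to the parent amine set at 100.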
# Sequence of Beta-1 adrenergic receptor (P18090 whole entry): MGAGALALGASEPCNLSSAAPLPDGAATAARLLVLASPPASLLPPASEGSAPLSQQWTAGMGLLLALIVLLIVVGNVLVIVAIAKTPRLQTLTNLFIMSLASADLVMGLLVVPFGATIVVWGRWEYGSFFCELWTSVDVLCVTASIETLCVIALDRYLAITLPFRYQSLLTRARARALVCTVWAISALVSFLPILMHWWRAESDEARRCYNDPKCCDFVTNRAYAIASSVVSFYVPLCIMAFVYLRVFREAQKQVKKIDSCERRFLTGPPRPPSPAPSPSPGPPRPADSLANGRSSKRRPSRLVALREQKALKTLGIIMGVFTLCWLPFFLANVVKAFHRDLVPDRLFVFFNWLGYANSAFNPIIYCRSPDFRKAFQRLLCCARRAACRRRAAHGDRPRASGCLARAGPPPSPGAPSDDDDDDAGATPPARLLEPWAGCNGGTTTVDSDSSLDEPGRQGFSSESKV
Compound,Ki [1] [µM],Ki [2] [µM],EC50 [3] [µM],Ki [4] [µM],Ki [5] [µM],EC50 [6] [µM]
CNCC(O)c1cc(F)c(O)c(O)c1F (stereo not given),2.3,39,2.6,1.2,0.71,–
NCC(O)c1cc(O)c(O)c(F)c1 (stereo not given),1.5,2.3,–,0.15,5.5,–
NCC(O)c1cc(O)c(O)cc1F (stereo not given),–,–,4.2,–,–,–
NCC(O)c1ccc(O)c(O)c1F (stereo not given),–,23,> 180,2.1,–,–
CNCC(O)c1cccc(O)c1F (stereo not given),4,17,80,1.2,–,–
NCC(O)c1cc(F)c(O)c(O)c1F (stereo not given),5.6,24,83,3.5,–,–
CNCC(O)c1c(F)ccc(O)c1F (stereo not given),81,17,4.3,0.94,–,–
CNCC(O)c1cc(O)c(O)cc1F (stereo not given),63,–,–,0.009,–,> 1.5
NCC(O)c1c(F)cc(O)c(O)c1F (stereo not given),> 50,–,> 100,0.75,–,> 100
CNCC(O)c1ccc(O)c(O)c1F (stereo not given),–,–,–,0.066,–,–
CNCC(O)c1cc(O)ccc1F (stereo not given),180,2.1,8,0.23,–,–
CNCC(O)c1ccc(F)c(O)c1 (stereo not given),–,–,16,–,–,–
CNC[C@H](O)c1ccc(O)c(O)c1 [EPINEPHRINE],1.2,–,–,–,–,–
CNC[C@H](O)c1cccc(O)c1 [PHENYLEPHRINE],–,–,6,–,–,–
